Article PMC7218920 (Science translational medicine, 2019)

Legend:
[1] = system: soluble GC; assay: HEK-293 cells expressing cGMP-sensor alone; assay type: cell-based, human
Outline: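 HEK-293 cells carrying the GloSensor cGMP luciferase reporter (pGS-40F), either transiently transfected or as a stable control line, with no NPR1. Luminescence from GloSensor reagent was read in real time after media, SNP (333 μM; a soluble GC activator) or hNPPA, hNPPB or NPPC (10 nM each). The stable line also received SNP and peptide concentration series. Transient time courses were run in triplicate.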

[2] = molecular target: T1, hNPR1 (Homo sapiens, UniProt P16066); assay: HEK-hNPR1-cGMP-sensor cells, qHTS cell-based assay; conditions: stable cell-line
T1 sequence (P16066 33-1061): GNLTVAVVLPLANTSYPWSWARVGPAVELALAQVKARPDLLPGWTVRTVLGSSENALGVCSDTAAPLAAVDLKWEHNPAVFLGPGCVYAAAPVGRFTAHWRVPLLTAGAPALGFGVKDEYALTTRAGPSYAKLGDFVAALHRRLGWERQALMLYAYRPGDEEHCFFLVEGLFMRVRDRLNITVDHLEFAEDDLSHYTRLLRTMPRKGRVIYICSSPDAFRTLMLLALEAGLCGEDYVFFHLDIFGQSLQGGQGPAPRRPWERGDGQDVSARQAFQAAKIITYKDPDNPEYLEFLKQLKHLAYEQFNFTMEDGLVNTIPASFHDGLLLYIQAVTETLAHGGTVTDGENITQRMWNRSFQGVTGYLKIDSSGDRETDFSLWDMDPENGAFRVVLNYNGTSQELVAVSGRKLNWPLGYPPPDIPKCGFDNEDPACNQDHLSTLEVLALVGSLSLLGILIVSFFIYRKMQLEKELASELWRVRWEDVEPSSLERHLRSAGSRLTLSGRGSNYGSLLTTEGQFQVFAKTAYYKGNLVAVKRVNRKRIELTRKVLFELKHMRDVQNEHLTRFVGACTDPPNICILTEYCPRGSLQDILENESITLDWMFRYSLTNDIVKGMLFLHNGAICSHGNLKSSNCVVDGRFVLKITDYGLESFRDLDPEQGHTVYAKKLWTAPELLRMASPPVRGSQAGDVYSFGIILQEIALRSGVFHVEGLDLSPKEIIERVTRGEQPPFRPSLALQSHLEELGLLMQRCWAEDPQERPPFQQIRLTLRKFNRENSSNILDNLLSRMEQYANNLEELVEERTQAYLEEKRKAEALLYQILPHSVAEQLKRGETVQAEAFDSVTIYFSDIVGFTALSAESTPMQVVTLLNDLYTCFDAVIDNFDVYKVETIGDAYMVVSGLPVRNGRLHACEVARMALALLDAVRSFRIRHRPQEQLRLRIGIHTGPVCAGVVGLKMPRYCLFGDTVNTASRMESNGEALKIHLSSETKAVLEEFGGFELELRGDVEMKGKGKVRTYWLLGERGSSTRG
Outline: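 A stable HEK-293 line expressing hNPR1 plus the GloSensor cGMP reporter (pGS-40F) was stimulated with hNPPA, hNPPB or NPPC for time courses (10 nM each) and concentration-response. For qHTS, luminescence was read before and 30 min after agonist addition. Compounds were screened at six log concentrations and confirmed at 8 concentrations. Counter-screens covered luciferase interference, cytotoxicity and SNP-stimulated cGMP-sensor-only cells.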

Substance: hNPPB: human natriuretic polypeptide b, NPR1 agonist
- response of stable cGMP-reporter cells ([1]; stable cGMP-sensor control cell-line): lacked responses
- luciferase activity / cGMP in cGMP reporter cells ([1]; transient cGMP-sensor, SNP 333 μM, peptides 10 nM): did not increase cGMP
- response of hNPR1-cGMP-reporter cells [2]: with appropriate potencies
